Assay results: ChEMBL document CHEMBL4261491, “Synthesis and synergistic antifungal effects of monoketone derivatives of curcumin against fluconazole-resistant Candida spp” (Medchemcomm, 2017)

Key:
[1] = tested on: Candida albicans; experiment: Antifungal activity against fluconazole-resistant Candida albicans clinical isolate 103 in presence of 8 ug/ml fluconazole by broth microdilution method; assay type: functional; conditions: for MIC80: Candida albicans, isolate 103
In short: (§1)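 Broth microdilution per CLSI/NCCLS M27-A2 against FLC-resistant clinical isolates. MIC80 read for each compound alone and with fluconazole at 8.0 μg ml–1. C. albicans ATCC 90028 served as quality control. Curcumin was the positive control.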

[2] = Cytotoxicity against HUVEC assessed as cell viability at 32 ug/ml after 24 hrs by MTT assay relative to control; assay type: cell-based; conditions: human, HUVEC cells; read-out: Activity
In short: (§2)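 HUVECs grown in DMEM with 10% FCS and 100 μg ml–1 streptomycin, 5% CO2, 37 °C. Cells exposed to compounds at 16 and 32 μg ml–1 for 24 h, then incubated with MTT solution (5 mg ml–1) for 3 h. Optical density read at 570 nm. Viability expressed as percentage relative to drug-free control.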

[3] = Cytotoxicity against HUVEC assessed as cell viability at 16 ug/ml after 24 hrs by MTT assay relative to control; assay type: cell-based; conditions: human, HUVEC cells; read-out: Activity; in short: as §2
[4] = tested on: Pichia kudriavzevii; experiment: Antifungal activity against fluconazole-resistant Candida krusei clinical isolate 2159 in presence of 8 ug/ml fluconazole by broth microdilution method; assay type: functional; conditions: for MIC80: Pichia kudriavzevii, isolate 2159; in short: as §1
[5] = tested on: Candida tropicalis; experiment: Antifungal activity against fluconazole-resistant Candida tropicalis clinical isolate 087 in presence of 8 ug/ml fluconazole by broth microdilution method; assay type: functional; conditions: for MIC80: Candida tropicalis, isolate 087; in short: as §1
[6] = tested on: Candida albicans; experiment: Antifungal activity against fluconazole-resistant Candida albicans clinical isolate 103 by broth microdilution method; assay type: functional; in short: as §1
[7] = tested on: Candida tropicalis; experiment: Antifungal activity against fluconazole-resistant Candida tropicalis clinical isolate 087 by broth microdilution method; assay type: functional; in short: as §1
[8] = tested on: Pichia kudriavzevii; experiment: Antifungal activity against fluconazole-resistant Candida krusei clinical isolate 2159 by broth microdilution method; assay type: functional; in short: as §1

Compound | fractional inhibitory concentration index (FICI) [1] | MIC80 [1] | viability at 24 h, 32 ug/ml [2] | viability at 24 h, 16 ug/ml [3] | fractional inhibitory concentration index (FICI) [4] | MIC80 [4] | fractional inhibitory concentration index (FICI) [5] | MIC80 [5] | MIC80 [6] | MIC80 [7] | MIC80 [8]
COc1cc(/C=C/C(=O)CC(=O)/C=C/c2ccc(O)c(OC)c2)ccc1O [CURCUMIN] | 0.188 | 8 µg/mL | 22% | 80% | 0.188 | 8 µg/mL | 0.188 | 8 µg/mL | – | – | –
O=C(/C=C/c1c(Cl)cccc1Cl)/C=C/c1c(Cl)cccc1Cl | >1.06 | > 64 µg/mL | – | – | >1.06 | > 64 µg/mL | >1.06 | > 64 µg/mL | > 64 µg/mL | > 64 µg/mL | > 64 µg/mL
COc1ccc(/C=C/C(=O)/C=C/c2ccc(OC)cc2)cc1 | >1.06 | > 64 µg/mL | – | – | >1.06 | > 64 µg/mL | >1.06 | > 64 µg/mL | > 64 µg/mL | > 64 µg/mL | > 64 µg/mL
O=C1/C(=C/c2ccc(O)cc2)CC/C1=C\c1ccc(O)cc1 | >1.06 | > 64 µg/mL | 60% | 69% | >1.06 | > 64 µg/mL | 0.188 | 8 µg/mL | > 64 µg/mL | > 64 µg/mL | > 64 µg/mL
COc1cccc(/C=C2\CC/C(=C\c3cccc(OC)c3OC)C2=O)c1OC | >1.06 | > 64 µg/mL | – | – | >1.06 | > 64 µg/mL | >1.06 | > 64 µg/mL | > 64 µg/mL | > 64 µg/mL | > 64 µg/mL
CN(C)c1ccc(/C=C/C(=O)/C=C/c2ccc(N(C)C)cc2)cc1 | >1.06 | > 64 µg/mL | – | – | >1.06 | > 64 µg/mL | 0.563 | 32 µg/mL | > 64 µg/mL | > 64 µg/mL | > 64 µg/mL
O=C(/C=C/c1ccc(Cl)cc1Cl)/C=C/c1ccc(Cl)cc1Cl | >1.06 | > 64 µg/mL | – | – | >1.06 | > 64 µg/mL | 0.313 | 16 µg/mL | > 64 µg/mL | > 64 µg/mL | > 64 µg/mL
CN(C)c1ccc(/C=C2\CC/C(=C\c3ccc(N(C)C)cc3)C2=O)cc1 | >1.06 | > 64 µg/mL | – | – | >1.06 | > 64 µg/mL | 1.06 | 64 µg/mL | > 64 µg/mL | > 64 µg/mL | > 64 µg/mL
O=C(/C=C/c1ccco1)/C=C/c1ccco1 | >1.06 | > 64 µg/mL | – | – | >1.06 | > 64 µg/mL | 0.313 | 16 µg/mL | > 64 µg/mL | > 64 µg/mL | > 64 µg/mL
O=C1/C(=C/c2ccco2)CC/C1=C\c1ccco1 | >1.06 | > 64 µg/mL | 69% | 86% | >1.06 | > 64 µg/mL | 0.188 | 8 µg/mL | > 64 µg/mL | > 64 µg/mL | > 64 µg/mL
O=C(/C=C/c1ccc(Cl)c(Cl)c1)/C=C/c1ccc(Cl)c(Cl)c1 | >1.06 | > 64 µg/mL | – | – | >1.06 | > 64 µg/mL | >1.06 | > 64 µg/mL | > 64 µg/mL | > 64 µg/mL | > 64 µg/mL
O=C(/C=C/c1ccc2c(c1)OCO2)/C=C/c1ccc2c(c1)OCO2 | 0.563 | 32 µg/mL | 71% | 88% | 0.094 | 2 µg/mL | 0.313 | 16 µg/mL | > 64 µg/mL | > 64 µg/mL | > 64 µg/mL
